# Reference: ChEMBL document CHEMBL4330087, “Synthesis, antimicrobial activity, attenuation of aminoglycoside resistance in MRSA, and ribosomal A-site binding of pyrene-neomycin conjugates” (Eur J Med Chem, 2019)
# The source made the active and inactive calls. The rule behind the calls is not given here.
# How the values were obtained:
# [1] = test system: Acinetobacter baumannii; assay: Antibacterial activity against NEO-sensitive Acinetobacter baumannii ATCC 19606 at 6.25 uM after 15 to 20 hrs by CLSI protocol based microdilution assay relative to control; assay type: functional, ATCC 19606 = CIP 70.34 = JCM 6841
# Method in brief: (§1)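 Single-concentration screen at 6.25 μM against exponential-phase cultures, in duplicate, with NEO as reference. Enterococcus was grown in BHI broth, M. smegmatis in TS broth with 0.05% Tween 80, and all other strains in TS broth. The 1% DMSO water vehicle was added to broth (background) and culture (growth control). Incubation was 37 °C, humidified, 15-20 h. Result is percent growth inhibition.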
# [2] = test system: Staphylococcus aureus; assay: Antibacterial activity against NEO-sensitive Staphylococcus aureus C2 after 15 to 20 hrs by CLSI protocol based microdilution assay; assay type: functional
# Method in brief: (§2)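 CLSI broth microdilution MIC in triplicate on exponential-phase cells, ~3×10^5 cells per mL in cation-adjusted Mueller-Hinton broth. Compound was added from 10× stocks in 10% DMSO as serial 2-fold dilutions, final 50 to 0.78 μM. Plates were incubated at 37 °C, humidified, 15-20 h. Growth was read as absorbance at 595 nm, and percent inhibition was averaged over triplicates.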
# [3] = test system: Escherichia coli; assay: Antibacterial activity against NEO-sensitive Escherichia coli harboring TolC mutant at 6.25 uM after 15 to 20 hrs by CLSI protocol based microdilution assay relative to control; assay type: functional
# Method in brief: (§3)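 Exponential-phase cultures were exposed to 6.25 μM compound in duplicate with neomycin as reference, at 37 °C in a humidified incubator for 15-20 h. Broth and culture controls received sterile water with 1% DMSO. Percent growth inhibition was calculated against the growth and background controls.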
# [4] = test system: Klebsiella pneumoniae; assay: Antibacterial activity against Klebsiella pneumoniae NR-151410 at 6.25 uM after 15 to 20 hrs by CLSI protocol based microdilution assay relative to control; assay type: functional; method in brief: as §1
# [5] = test system: Enterococcus faecium; assay: Antibacterial activity against NEO-intermediate sensitive Enterococcus faecium BM4105-RF at 6.25 uM after 15 to 20 hrs by CLSI protocol based microdilution assay relative to control; assay type: functional; method in brief: as §1
# [6] = test system: Mycolicibacterium smegmatis; assay: Antibacterial activity against NEO-sensitive Mycobacterium smegmatis at 6.25 uM after 15 to 20 hrs by CLSI protocol based microdilution assay relative to control; assay type: functional; method in brief: as §1
# [7] = Displacement of F-NEO from human mitochondrial rRNA-A site C1410U mutant after 10 to 20 mins by fluorescence assay
# Method in brief: (§4)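 A 100 nM F-NEO:A-site RNA complex in 10 mM HEPES, 50 mM NaCl, 0.04 mM EDTA, pH 7.0 was titrated with 2-fold dilutions of ligand from 20 to 0.009 μM, or from 60 or 40 μM for weaker ligands. Incubated 10-20 min at room temperature, fluorescence read at ex 485/em 525 nm. IC50 from dose-response curve fit.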
# [8] = test system: Staphylococcus aureus; assay: Antibacterial activity against NEO-sensitive Staphylococcus aureus C1 after 15 to 20 hrs by CLSI protocol based microdilution assay; assay type: functional; method in brief: as §2
# [9] = test system: Streptococcus pyogenes; assay: Antibacterial activity against NEO-resistant Streptococcus pyogenes C203 at 6.25 uM after 15 to 20 hrs by CLSI protocol based microdilution assay relative to control; assay type: functional; method in brief: as §3
# [10] = biological target: Ribosomal RNA A-site; assay: Displacement of F-NEO from human mitochondrial rRNA-A site after 10 to 20 mins by fluorescence assay; assay type: nucleic-acid assay; method in brief: as §4
# [11] = test system: Ribosomal RNA A-site; assay: Displacement of F-NEO from human cytosolic rRNA-A site after 10 to 20 mins by fluorescence assay relative to NEO; assay type: nucleic-acid assay; set-up: concentration or dose not given beside the values
# Method in brief: (§5)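 100 nM F-NEO:A-site complex in 10 mM HEPES, 50 mM NaCl, 0.04 mM EDTA, pH 7.0, mixed with ligand and incubated 10-20 min at room temperature. Fluorescence read at ex 485/em 525 nm, in duplicate. Percent binding was computed from the intensities of ligand-treated complex, complex without ligand, and complex with neomycin.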
# [12] = species: Homo sapiens; assay: Displacement of F-NEO from human mitochondrial rRNA-A site C1410U mutant after 10 to 20 mins by fluorescence assay relative to NEO; set-up: concentration or dose not given beside the values; method in brief: as §5
# [13] = biological target: Ribosomal RNA A-site; assay: Displacement of F-NEO from human cytosolic rRNA-A site after 10 to 20 mins by fluorescence assay; assay type: nucleic-acid assay; method in brief: as §4
# [14] = test system: Pseudomonas aeruginosa; assay: Antibacterial activity against NEO-resistant Pseudomonas aeruginosa 27853 at 6.25 uM after 15 to 20 hrs by CLSI protocol based microdilution assay relative to control; assay type: functional; method in brief: as §3
# [15] = test system: Enterococcus faecalis; assay: Antibacterial activity against NEO-intermediate sensitive Enterococcus faecalis ATCC 29212 at 6.25 uM after 15 to 20 hrs by CLSI protocol based microdilution assay relative to control; assay type: functional; method in brief: as §1
# [16] = species: Homo sapiens; assay: Displacement of F-NEO from human mitochondrial rRNA-A site A1490G mutant after 10 to 20 mins by fluorescence assay relative to NEO; method in brief: as §5
# [17] = test system: Staphylococcus aureus; assay: Antibacterial activity against methicillin-resistant Staphylococcus aureus M0602 at 6.25 uM after 15 to 20 hrs by CLSI protocol based microdilution assay relative to control; assay type: functional; method in brief: as §3
# [18] = test system: Staphylococcus aureus; assay: Antibacterial activity against methicillin-resistant Staphylococcus aureus SU-5 at 6.25 uM after 15 to 20 hrs by CLSI protocol based microdilution assay relative to control; assay type: functional; method in brief: as §3
# [19] = test system: Staphylococcus aureus; assay: Antibacterial activity against methicillin-resistant Staphylococcus aureus A960649 at 6.25 uM after 15 to 20 hrs by CLSI protocol based microdilution assay relative to control; assay type: functional; method in brief: as §3
# [20] = Inhibition of AAC(6')-1e (unknown origin)
# [21] = test system: Ribosomal RNA A-site; assay: Displacement of F-NEO from Escherichia coli rRNA-A site after 10 to 20 mins by fluorescence assay relative to NEO; assay type: nucleic-acid assay; set-up: concentration or dose not given beside the values; method in brief: as §5
# [22] = test system: Listeria monocytogenes; assay: Antibacterial activity against NEO-sensitive Listeria monocytogenes ATCC 19115 at 6.25 uM after 15 to 20 hrs by CLSI protocol based microdilution assay relative to control; assay type: functional; method in brief: as §1
# [23] = Inhibition of AAC(2')-1c (unknown origin)
# [24] = Inhibition of Eis (unknown origin)
# [25] = test system: Staphylococcus epidermidis; assay: Antibacterial activity against NEO-sensitive Staphylococcus epidermidis 12384 at 6.25 uM after 15 to 20 hrs by CLSI protocol based microdilution assay relative to control; assay type: functional; method in brief: as §1
# [26] = test system: Staphylococcus aureus; assay: Antibacterial activity against NEO-sensitive Staphylococcus aureus harboring NorA mutant at 6.25 uM after 15 to 20 hrs by CLSI protocol based microdilution assay relative to control; assay type: functional; method in brief: as §3
# [27] = test system: Staphylococcus aureus; assay: Antibacterial activity against NEO-sensitive Staphylococcus aureus 6538 after 15 to 20 hrs by CLSI protocol based microdilution assay; assay type: functional; method in brief: as §2
# [28] = Inhibition of APH(2\")-1a (unknown origin)
# [29] = test system: Staphylococcus aureus; assay: Antibacterial activity against methicillin-resistant Staphylococcus aureus 33591 at 6.25 uM after 15 to 20 hrs by CLSI protocol based microdilution assay relative to control; assay type: functional; method in brief: as §3
# [30] = test system: Klebsiella oxytoca; assay: Antibacterial activity against NEO-sensitive Klebsiella oxytoca HM-625 at 6.25 uM after 15 to 20 hrs by CLSI protocol based microdilution assay relative to control; assay type: functional; method in brief: as §1
# [31] = test system: Escherichia coli; assay: Antibacterial activity against NEO-sensitive Escherichia coli ATCC 25922 at 6.25 uM after 15 to 20 hrs by CLSI protocol based microdilution assay relative to control; assay type: functional; method in brief: as §1
# [32] = test system: Ribosomal RNA A-site; assay: Displacement of F-NEO from human mitochondrial rRNA-A site after 10 to 20 mins by fluorescence assay relative to NEO; assay type: nucleic-acid assay; set-up: concentration or dose not given beside the values; method in brief: as §5
# [33] = Inhibition of APH(3')-1a (unknown origin)
# [34] = Inhibition of AAC(3)-4 (unknown origin)
# [35] = test system: Ribosomal RNA A-site; assay: Displacement of F-NEO from Escherichia coli rRNA-A site after 10 to 20 mins by fluorescence assay; assay type: nucleic-acid assay; method in brief: as §4
# [36] = test system: Bacillus anthracis; assay: Antibacterial activity against NEO-sensitive Bacillus anthracis BA852 at 6.25 uM after 15 to 20 hrs by CLSI protocol based microdilution assay relative to control; assay type: functional; method in brief: as §3
# [37] = test system: Escherichia coli; assay: Antibacterial activity against multidrug-resistant Escherichia coli H4H at 6.25 uM after 15 to 20 hrs by CLSI protocol based microdilution assay relative to control; assay type: functional; method in brief: as §3
# [38] = Antibacterial activity against NEO-sensitive Enterobacter cloacae 13047 at 6.25 uM after 15 to 20 hrs by CLSI protocol based microdilution assay relative to control; assay type: functional, Enterobacter cloacae subsp. cloacae, ATCC 13047; method in brief: as §1
# [39] = test system: Staphylococcus aureus; assay: Antibacterial activity against NEO-sensitive Staphylococcus aureus 25923 at 6.25 uM after 15 to 20 hrs by CLSI protocol based microdilution assay relative to control; assay type: functional; method in brief: as §1
# [40] = test system: Staphylococcus aureus; assay: Antibacterial activity against NEO-sensitive Staphylococcus aureus NRS77 after 15 to 20 hrs by CLSI protocol based microdilution assay; assay type: functional; method in brief: as §2
# [41] = test system: Ribosomal RNA A-site; assay: Binding affinity to rRNA-A site in human MDA-MB-231 cells assessed as inhibition of protein translation; assay type: cell-based
smiles,measurement,setting,value
NC[C@@H]1O[C@H](O[C@H]2[C@@H](O)[C@H](O[C@@H]3[C@@H](O)[C@H](N)C[C@H](N)[C@H]3O[C@H]3O[C@H](CN)[C@@H](O)[C@H](O)[C@H]3N)O[C@@H]2CNC(=O)CCc2ccc3ccc4cccc5ccc2c3c45)[C@H](N)[C@@H](O)[C@@H]1O,Activity,[1],10%
same,MIC,[2],25 µM
same,Activity,[3],inactive
same,Activity,[4],13%
same,Activity,[5],0%
same,Activity,[6],35%
same,IC50,[7],332 nM
same,MIC,[8],25 µM
same,Activity,[9],inactive
same,IC50,[10],373 nM
same,inhibition,[11],39%
same,inhibition,[12],65%
same,IC50,[13],447 nM
same,Activity,[14],14%
same,Activity,[15],6%
same,inhibition,[16],22%
same,Activity,[17],inactive
same,Activity,[18],inactive
same,Activity,[19],16%
same,inhibition,[20],Active
same,inhibition,[21],33%
same,Activity,[22],inactive
same,inhibition,[23],Active
same,inhibition,[24],Active
same,Activity,[25],10%
same,Activity,[26],inactive
same,MIC,[27],12.5 µM
same,inhibition,[28],Active
same,Activity,[29],14%
same,Activity,[30],5%
same,Activity,[31],0%
same,inhibition,[32],47%
same,inhibition,[33],Active
same,inhibition,[34],Active
same,IC50,[35],310 nM
same,Activity,[36],inactive
same,Activity,[37],inactive
same,Activity,[38],0%
same,Activity,[39],15%
same,MIC,[40],> 25 µM
CC/C(=C(\c1ccccc1)c1ccc(OCCN(C)C)cc1)c1ccccc1 [TAMOXIFEN],IC50,[41],18100 nM
